KCNK3 inh: human KCNK3 channel inhibitors, primary screen, CHO cells, FluxOR thallium flux, B-score. Potassium channel subfamily K member 3 (Homo sapiens), O14649. FluxOR fluorescence; stronger effect = lower value. B-score at 10 µM. hit rate 0.84% among 340,000. AID 602410, 2012;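 active = B-score under library mean minus 4 SD, starting fluorescence ratio at most library mean plus 5 SD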;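 also: more negative B-score means stronger inhibition of thallium flux through KCNK3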
Target sequence (O14649 whole entry, looked up): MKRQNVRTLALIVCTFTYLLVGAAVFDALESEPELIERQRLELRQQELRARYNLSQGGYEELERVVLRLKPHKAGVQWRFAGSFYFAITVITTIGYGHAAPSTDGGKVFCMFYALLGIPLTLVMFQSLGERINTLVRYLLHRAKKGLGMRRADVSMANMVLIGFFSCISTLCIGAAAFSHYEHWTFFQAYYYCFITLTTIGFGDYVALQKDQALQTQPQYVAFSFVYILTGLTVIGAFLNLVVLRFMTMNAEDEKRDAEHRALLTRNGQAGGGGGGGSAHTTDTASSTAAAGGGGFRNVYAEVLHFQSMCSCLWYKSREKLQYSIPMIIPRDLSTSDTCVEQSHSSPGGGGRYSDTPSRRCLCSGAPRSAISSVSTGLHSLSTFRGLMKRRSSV
KCNQ1 act: potentiators or activators of KCNQ1 channel, primary screen, cell-based, thallium flux, high-throughput; hit rate 0.35% among 310,000; Potassium voltage-gated channel subfamily KQT member 1 (Homo sapiens), P51787; B-score at 10 µM; CHO-K1 KCNQ1, thallium flux FluxOR fluorescence; stronger effect = higher value;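 active = fluorescence ratio B-score, a plate-corrected score, at least three library SD, with initial intensity B-score within 5 SD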
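Test system: CHO-K1 cells stably expressing KCNQ1 / Medium: assay buffer / Also added: depolarizing K+/Tl+ stimulus, K2SO4 and Tl2SO4 each 12.5 mM in 5x stock / Incubation: 90 min dye loading and 20 min compound exposure, both at room temperature / Signal: thallium influx via FluxOR fluorescence, kinetic imaging / Evaluation: B score of baseline-normalized fluorescence ratio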
KCNK9 block: KCNK9 potassium channel inhibitors, primary screen, HEK293 cells, thallium flux; FluxOR thallium flux fluorescence; stronger effect = lower value; B-score at 10 µM; hit rate 1.2% among 310,000; AID 488922, 2010;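 active = ratio B-score over 3 SD below the library mean, with starting fluorescence within 5 SD of its mean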;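 also: negative B-score means less thallium flux so channel inhibition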
hERG rescue: hERG rescue from dofetilide block, primary screen, cell-based, CHO-hERG, FluxOR thallium flux, dofetilide IC70. Voltage-gated inwardly rectifying potassium channel KCNH2 (Homo sapiens), Q12809. dofetilide IC70 present. activation (rescue from dofetilide block), less the hit threshold, % at 10 µM. hit rate 0.51% among 310,000. AID 1511, 2009;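 active = activation above the mean of controls blocked by dofetilide plus 5 SD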;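 also: thallium influx through hERG after potassium depolarization seen as dye fluorescence rise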
KCNQ1 inh: inhibitors of human KCNQ1 channel, primary screen, cell-based, thallium flux, high-throughput | Potassium voltage-gated channel subfamily KQT member 1 (Homo sapiens), P51787 | CHO-K1 KCNQ1, FluxOR thallium flux fluorescence; stronger effect = higher value | B-score at 10 µM | hit rate 1.3% among 310,000;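 active = compounds whose thallium flux B-score, printed positive for inhibition, exceeds three library SD while starting fluorescence stays within three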;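 also: channel opened by potassium depolarization with thallium stimulus after 20 min compound exposure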
Kir21 inh: inhibitors of mouse Kir2.1 inward-rectifier potassium channel. Inward rectifier potassium channel 2 (Mus musculus), P35561. HEK293-Kir2.1, FluxOR thallium flux fluorescence; stronger effect = lower value. B-score at 10 µM. hit rate 0.85% among 310,000. AID 1672, 2009;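 active = fluorescence ratio B-score at or below minus 3 SD of library scores, with starting-brightness B-score within 2 SD, cut at about -4.2 in these data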;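 also: channel flux triggered by added potassium and thallium sulfate stimulus; B-score of peak minus minimum fluorescence over baseline after thallium stimulus; more negative B-score means stronger Kir2.1 block with less thallium influx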
KCNK3 inh conf: retest of human KCNK3 channel inhibitors, confirmation, CHO cells, FluxOR thallium flux, triplicate; FluxOR fluorescence; 0% buffer, 100% carvedilol maximal block; hit rate 99% among 2,400; ratio percent of control, % at 10 µM; shares compounds with KCNK3 inh;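 active = ratio percent of control, averaged over triplicates, above buffer control mean plus 5 SD, cut at about 64% in these data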;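 also: ratio is the fluorescence rise from min to max over baseline after thallium stimulus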
KCNK3 uninduced: thallium flux inhibition in non-induced cells, primary screen, counter-screen for KCNK3 inhibitor project, cell-based, non-induced KCNK3 line, FluxOR thallium, triplicate; shares compounds with KCNK3 inh; non-induced KCNK3 parental cells; stronger effect = lower value; thallium flux ratio (lower = more inhibition) at 10 µM; hit rate 40% among 2,400; AID 651747, 2012;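 active = thallium flux ratio, averaged over three wells, more than 5 SD below the buffer control mean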;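 also: host cells are CHO cells without KCNK3 induction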
Numbers stand for hits; i = inactive; nt = no result given. Only some compounds are listed: those with a hit (about 3.8% of all), similar ones and a draw of the others.

SMILES	KCNK3 inh	KCNQ1 act	KCNK9 block	hERG rescue	KCNQ1 inh	Kir21 inh	KCNK3 inh conf	KCNK3 uninduced
O=C1NC(=Nc2ccccc2)S/C1=C/c1cccnc1	-11	i	i	i	i	i	90	i
CCOC(=O)c1c(NC(=O)COC(=O)C2CC2C)sc(C)c1C (configuration not stated)	-10	i	-8.1	i	i	i	110	i
CN(C)C(=O)c1cc(C(=O)c2ccc(F)cc2Cl)c[nH]1	i	i	i	i	i	i	nt	nt
Cc1c(NC(=O)C(C)N2C(=O)C3CCCCC3C2=O)c(=O)n(-c2ccccc2)n1C (configuration not stated)	i	i	i	i	i	i	nt	nt
CCOC(=O)c1cnn(-c2ccc(Cl)cc2)c1C1CCN(C(=O)OC(C)(C)C)CC1	i	i	i	i	i	i	nt	nt
N#Cc1cccc(CN2CCCN(Cc3ccc(F)cc3)S2(=O)=O)c1	-9.2	i	i	i	i	i	94	0.15
COc1ccc(C(c2sc3nc(C)nn3c2O)N2CCC(C(N)=O)CC2)cc1OC (configuration not stated)	i	i	i	i	i	i	nt	nt
COC(=O)c1cccc(N(CC(=O)NC2CCCC2)C(=O)CNC(=O)c2cccs2)c1	i	i	i	i	i	i	nt	nt
Cc1ccc(C(=O)CC2(O)C(=O)N(Cc3ccc4c(c3)OCO4)c3ccccc32)cc1 (configuration not stated)	i	i	i	i	i	i	nt	nt
COc1cccc(CN(C)Cc2cc(=O)oc3c(C)c(C)ccc23)c1	-11	i	i	i	i	i	125	0.14
O=S(=O)(c1ccc(S(=O)(=O)N(Cc2ccccc2)Cc2ccco2)cc1)N1CCCC1	i	i	i	i	i	i	nt	nt
Cc1cc(NC(=O)c2cc3ccccc3o2)ccc1NC(=O)c1ccccc1	-10	i	i	i	i	i	i	i
Cc1cc(Cl)ccc1OC(C)C(=O)Nc1ccc(S(=O)(=O)N2CCOCC2)cc1 (configuration not stated)	i	i	i	i	i	i	nt	nt
Cc1c(C(=O)OC(C)C(=O)N(C)Cc2ccccc2)oc2ccccc12 (configuration not stated)	-12	nt	nt	nt	nt	nt	77	i
Cc1cc(C(=O)CN2C(=O)c3cccc(N)c3C2=O)c(C)n1Cc1cccs1	-11	i	i	i	i	i	121	i
COc1ccc(-c2nc(-c3ccccc3)c(-c3cccs3)[nH]2)cc1OC	i	i	i	i	i	i	nt	nt
C[C@H](CO)N1C[C@H](C)[C@@H](CN(C)C(=O)NC2CCCCC2)Oc2ccc(NC(=O)Nc3ccc(C(F)(F)F)cc3)cc2C1=O	i	nt	nt	nt	nt	nt	nt	nt
CCOC(=O)/C=C1\SCC(=O)N1CC(=O)Nc1ccccc1OC(F)F	i	i	i	i	i	i	nt	nt
O=C(Cc1cccs1)Nc1cccc(-c2nc3ccccc3o2)c1	-8.8	i	i	i	i	i	133	0.14
CCOC(=O)c1ccc(S(=O)(=O)N2CCN(C(=O)c3ccccn3)CC2)cc1	i	nt	nt	nt	nt	nt	nt	nt
CCOc1ccc(NS(=O)(=O)c2ccc(C(=O)N3CCN(C(C)=O)CC3)cc2)cc1	i	i	i	i	i	i	nt	nt
CCOC(=O)C1CCN(C(=O)Nc2cc(Cl)cc(Cl)c2)CC1	-9.9	i	i	i	i	i	111	i
Cc1noc(C)c1S(=O)(=O)Nc1ccc(C(=O)N2CCc3ccccc3C2)cc1	-9.1	i	i	i	i	i	60	i
CNC(=O)COC(=O)c1[nH]c(C)c(C(C)=O)c1C	i	i	i	i	i	i	nt	nt
COc1cccc(OCCn2cc(C(C)=O)c3ccccc32)c1	-9.2	i	i	i	i	i	124	i
SMILES	KCNK3 inh	KCNQ1 act	KCNK9 block	hERG rescue	KCNQ1 inh	Kir21 inh	KCNK3 inh conf	KCNK3 uninduced
COc1cc2ncc(S(=O)(=O)c3ccccc3)c(N3CCC4(CC3)OCCO4)c2cc1OC	i	i	i	i	i	i	nt	nt
CC(=O)c1cccc(S(=O)(=O)N(Cc2cc3cc4c(cc3[nH]c2=O)OCCO4)CC2CCCO2)c1 (configuration not stated)	i	i	i	i	i	i	nt	nt
CCN(CC)CC(O)COC(c1ccccc1)c1ccccc1 (configuration not stated)	i	i	i	i	i	i	nt	nt
CCOC(=O)C1CCCN(C(=O)c2cc(-c3ccc(C)cc3)nc3ccccc23)C1 (configuration not stated)	-9.7	i	i	i	i	i	108	i
Cc1ccc(C)c(N2CCN(C(=O)CCC(=O)N3CCOc4ccc(Cl)cc43)CC2)c1	-10	i	i	i	i	i	122	0.15
COc1cc2c(cc1OC)C(c1ccccc1)N(C(=O)c1ccco1)CC2 (configuration not stated)	-11	i	i	i	i	i	97	i
O=C1CC(c2ccccc2)C(C(=O)O)N1 (configuration not stated)	i	i	i	i	i	i	nt	nt
Cc1cc(C)c(C#N)c(SCC(=O)c2ccc(Cl)cc2Cl)n1	-10	i	i	i	i	i	108	0.15
CCOC(=O)c1nc(C)nc(Sc2n[nH]c(-c3cc(C(F)(F)F)cc(C(F)(F)F)c3)n2)c1C	-9.4	i	i	i	6	i	102	0.12
CN(C)CCn1c(SCc2ccccc2C#N)nc2c(sc3ccccc32)c1=O	-10	i	i	i	i	i	107	0.16
CCOc1ccc(C2C(C#N)=C(N)SC(N)=C2C#N)cc1OCC	-12	i	i	i	i	i	108	0.15
Cc1c(C(=O)N(C)Cc2ccccc2)oc2c(Cl)cccc12	-11	i	i	i	i	i	110	i
OC1CCCN(c2c3c(nc4cc(-c5cccc(Cl)c5)nn24)CCC3)C1 (configuration not stated)	-10	i	i	i	i	i	93	i
COc1ccc(CNC(=O)c2cc3ccccc3oc2=O)cc1	i	i	i	i	i	i	nt	nt
O=C(O)c1cccc(-c2nc3ccccc3[nH]2)c1	i	i	i	i	i	i	nt	nt
Cc1ccccc1Oc1cc(NC(=O)CCCn2nc(C)c([N+](=O)[O-])c2C)cc([N+](=O)[O-])c1	-9.3	i	i	i	i	i	119	i

Source: PubChem (Johns Hopkins Ion Channel Center)
